# In ChEMBL document CHEMBL1142702, “Dynamic receptor-based pharmacophore model development and its application in designing novel HIV-1 integrase inhibitors” (J Med Chem, 2005):
# Experiments:
# [1] = biological target: T1, Human immunodeficiency virus type 1 integrase (Human immunodeficiency virus 1, UniProt Q7ZJM1); test: Concentration to inhibit 3' processing of wild type Human immunodeficiency virus-1 integrase
# Procedure, shortened: (§1)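 Recombinant wild-type IN, 200 nM final, preincubated with inhibitor at 30 °C for 30 min. 20 nM 5′-32P-labeled 21-mer duplex substrate then added for 1 h. Quenched with formamide loading dye. 19-mer or strand-transfer product fraction gave percent inhibition. IC50 from log concentration versus percent inhibition.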
# [2] = biological target: T1, Human immunodeficiency virus type 1 integrase; test: Concentration to inhibit strand transfer of wild type Human immunodeficiency virus-1 integrase; procedure, shortened: as §1
# [3] = biological target: T1, Human immunodeficiency virus type 1 integrase; test: Concentration to inhibit strand transfer of wild type Human immuno deficiency virus-1 integrase; procedure, shortened: as §1
# [4] = biological target: T1, Human immunodeficiency virus type 1 integrase; test: Concentration to inhibit 3' processing of wild type Human immuno deficiency virus-1 integrase; procedure, shortened: as §1
# [5] = biological target: T1, Human immunodeficiency virus type 1 integrase; test: Concentration to inhibit 3' processing of soluble mutant (F185K, C280S) of wild type Human immunodeficiency virus-1 integrase
# Procedure, shortened: (§2)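 Integrase (200 nM final) is preincubated with inhibitor for 30 min at 30 °C in buffer with MOPS pH 7.2, HEPES pH 7.5, 7.5 mM MnCl2, 50 mM NaCl, BSA, DTT, 2-mercaptoethanol, glycerol, EDTA and 10% DMSO. Then 20 nM 5′-32P-labelled 21-mer duplex substrate is added for 1 h, and the reaction is quenched with formamide/EDTA dye. The fraction converted to 19-mer (3′-processing) or to strand-transfer products gives percent inhibition, and IC50 comes from log concentration versus percent inhibition.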
# [6] = biological target: T1, Human immunodeficiency virus type 1 integrase; test: Concentration to inhibit strand transfer of soluble mutant (F185K, C280S) of wild type Human immunodeficiency virus-1 integrase; procedure, shortened: as §2
SMILES,IC50 [1] [µM],IC50 [2] [µM],IC50 [3] [µM],IC50 [4] [µM],IC50 [5] [µM],IC50 [6] [µM]
C/C(CC(=O)Nc1c(C)cc(C)cc1C)=N\NC(=O)c1ccc(O)cc1O,> 1000,150,,,,
COc1ccc(NS(=O)(=O)c2cccc(C(=O)Nc3ccccc3C(=O)O)c2)cc1,,,300,355,,
O=C(O)c1cc(NS(=O)(=O)c2ccc(NCCCN3CCOCC3)c([N+](=O)[O-])c2)cc(C(=O)O)c1,,,100,140,,
CCOC(=O)c1cc(C(=O)OCC)c(SCC(=O)Nc2ccc(Br)cc2)nc1O,,,> 100,> 100,,
O=C(c1ccccc1)c1ccc(OCC(O)COc2ccc(C(=O)c3ccccc3)c(O)c2)cc1O,,,> 100,> 100,,
O=C(NCc1ccco1)c1cc(C(=O)NCc2ccco2)cc(C(=O)NCc2ccco2)c1,,,8,37,,
Cc1ccc(NC(=O)C(=O)NCc2ccc(/C=N\NC(=O)C(=O)Nc3cc(Cl)ccc3C)o2)cc1C,,,> 100,> 100,510,70
COc1ccc(C(=O)Nc2ccc(Cc3ccc(NC(=O)c4ccc(OC)cc4)c(O)c3)cc2O)cc1,,,> 100,> 100,,
O=C(O)c1cc(NS(=O)(=O)c2ccc(NCc3ccccc3)c([N+](=O)[O-])c2)cc(C(=O)O)c1,> 100,66,,,,
CCc1cc(/C=N/CC/N=C/c2cc(CC)sc2S)c(S)s1,,,21,> 100,> 100,6
CCOc1ccc2[nH]c(SCC(=O)Nc3cc(C(=O)O)cc(C(=O)O)c3)nc2c1,> 100,> 100,,,,
COC(=O)c1cc(NS(=O)(=O)c2ccc(NCc3cccnc3)c(N)c2)cc(C(=O)OC)c1,,,> 100,> 100,,
O=C(N/N=C/c1ccc(O)cc1O)c1cc(C2CC2)[nH]n1,,,43,177,,
O=C(Nc1ccc(Cc2ccc(O)c(NC(=O)c3ccccc3F)c2)cc1O)c1ccccc1F,> 100,> 100,,,205,33
O=C(NCc1cccc(CNC(=O)C(=O)NCc2ccco2)c1)C(=O)NCc1ccco1,,,> 100,> 100,1000,40
O=C(Nc1ccc(Cc2ccc(NC(=O)c3cccs3)c(C(=O)O)c2)cc1C(=O)O)c1cccs1,63,38,,,,
COC(=O)C1=C(O)/C(=C\c2ccc(CNC(=O)C(=O)Nc3ccc(C)cc3)o2)N=C1C,> 100,81,,,,
COC(=O)c1sccc1NC(=O)c1ccc(C(=O)Nc2ccsc2C(=O)OC)cc1,> 100,97,,,,
CCOC(=O)C(=O)NCc1ccc(/C=C2/N=C(C)C(C(=O)OCC)=C2O)o1,> 100,> 100,,,,
O=C(Nc1ccc(Cc2ccc(NC(=O)c3cccc([N+](=O)[O-])c3)c(C(=O)O)c2)cc1C(=O)O)c1cccc([N+](=O)[O-])c1,15,13,,,,
COc1ccc2[nH]c(SCC(=O)Nc3ccc(O)c(C(=O)O)c3)nc2c1,,,> 100,> 100,,
CCN(CC)c1ccc(/C=N/Nc2nonc2N)c(O)c1,> 100,> 100,,,,
COc1cc(/C=N/NC(=O)c2cc(C3CC3)[nH]n2)ccc1O,,,> 100,> 100,,
